Data taken from ChEMBL document CHEMBL1154009, “Identification, synthesis and SAR of amino substituted pyrido[3,2b]pyrazinones as potent and selective PDE5 inhibitors” (Bioorg Med Chem Lett, 2009).

What was measured:
[1] = target: cGMP-specific 3',5'-cyclic phosphodiesterase (Homo sapiens, UniProt O76074); assay: Inhibition of PDE5
[2] = Inhibition of PDE11
[3] = Inhibition of PDE6
[4] = Aqueous solubility at pH 7.4; type: physicochemical; details: aqueous medium
[5] = Selectivity ratio of IC50 for PDE6 to IC50 for PDE5
[6] = Selectivity ratio of IC50 for PDE11 to IC50 for PDE5
[7] = Half life in Sprague-Dawley rat at 2 mg/kg, po and 2mg/kg, iv; type: ADME, organism-based; design: dose 2 mg/kg, route oral; details: in vivo
In short: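 Sprague Dawley rats (n = 3) dosed IV at 2 mpk in 70% PEG400/20% 0.05 M citrate buffer/10% ethanol, pH 5.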

IC50 [1] [nM]	IC50 [2] [nM]	IC50 [3] [nM]	solubility [4] [µM]	Ratio IC50 [5]	Ratio IC50 [6]	half-life [7] [h]	Compound
22.4	> 2000	> 2000					CCCOCCn1c(=O)c(NCC2CCOCC2)nc2ccc(-c3ccc(F)cc3)nc21
25	41	150					COc1ccc(Cn2c(=O)ccc3ccc(-c4ccncc4)cc32)cc1
0.4	5.9	25.2	< 3				COc1ccc(-c2ccc3nc(NCCN4CCOCC4)c(=O)n(CC4CCCCC4)c3n2)cn1
3.5	90.9	> 2000					CN(C)C(=O)CNc1nc2ccc(-c3ccc(F)cc3)nc2n(CC2CCCCC2)c1=O
13.4	558	871					O=c1c(NCc2cccnc2)nc2ccc(-c3ccc(F)cc3)nc2n1CC1CCCCC1
33.3	> 2000	1850					CCCOCCn1c(=O)c(NCCN2CCOCC2)nc2ccc(-c3ccc(F)cc3)nc21
1.6	213	195		> 100			O=c1c(NCCN2CCOCC2)nc2ccc(-c3ccc(F)c(F)c3)nc2n1CC1CCCCC1
0.3	7.7	72					COc1ccc(-c2ccc3nc(NCC(=O)N(C)C)c(=O)n(CC4CCCCC4)c3n2)cn1
2.4	1540	317		> 100	> 600	3	CCCOCCn1c(=O)c(NCCN2CCOCC2)nc2ccc(-c3ccc(OC)nc3)nc21
0.3	8.1	32					COc1ccc(-c2ccc3nc(NCC4CCOCC4)c(=O)n(CC4CCCCC4)c3n2)cn1
2.9	79.2	112					O=c1c(NCC2CCOCC2)nc2ccc(-c3ccc(O)nc3)nc2n1CC1CCCCC1
4.6	405	240		> 100			O=c1c(NCCN2CCOCC2)nc2ccc(-c3ccc(F)cc3)nc2n1CC1CCCCC1
43	> 2000	1160					CCCCCN1C(=O)CN(C)c2ncc(-c3ccc(F)c(F)c3)cc21
2.7	390	910					O=c1c(NCC2CCOCC2)nc2ccc(-c3ccc(F)cc3)nc2n1Cc1cc(F)cc(F)c1
2	482	11.6			100		COc1ccc(Cn2c(=O)c(NCCN3CCOCC3)nc3ccc(-c4ccc(F)c(F)c4)nc32)cc1
28.5	145	114					Nc1nc2ccc(-c3ccc(F)cc3)nc2n(CC2CCCCC2)c1=O
2.3	1230	350		> 100	> 600		CCCOCCn1c(=O)c(NCC2CCOCC2)nc2ccc(-c3ccc(OC)nc3)nc21

IC50 [1] [nM]	IC50 [2] [nM]	IC50 [3] [nM]	solubility [4] [µM]	Ratio IC50 [5]	Ratio IC50 [6]	half-life [7] [h]	Compound
534							CCCOCCn1c(=O)c(NCCN2CCOCC2)nc2ccc(-c3ccc(=O)[nH]c3)nc21
20.3	970	920					O=c1c(NCC2CCOCC2)nc2ccc(-c3ccc(F)cc3)nc2n1Cc1ccccn1
224							CC(C)Cn1c(=O)c(NCC2CCOCC2)nc2ccc(-c3ccc(F)cc3)nc21
149							CCOCCn1c(=O)c(NCC2CCOCC2)nc2ccc(-c3ccc(F)cc3)nc21
51		6					CCCn1ccc(=O)c2c(N)nc(-c3ccccc3)cc21
1.3	345	10.1			100		COc1ccc(Cn2c(=O)c(NCCN3CCOCC3)nc3ccc(-c4ccc(F)cc4)nc32)cc1
1	286	41.6					Cc1noc(C)c1-c1ccc2nc(NCCN3CCOCC3)c(=O)n(CC3CCCCC3)c2n1
26.7	> 2000	> 2000					CCCOCCn1c(=O)c(NCCN2CCOCC2)nc2ccc(-c3cnc(OC)nc3)nc21
14.5	1210	1190		> 100	> 600		CCCOCCn1c(=O)c(NCC(=O)N(C)C)nc2ccc(-c3ccc(OC)nc3)nc21
2.5	474	375					O=c1c(NCC2CCOCC2)nc2ccc(-c3ccc(F)cc3)nc2n1Cc1cccnc1
3	324	459		> 100			O=c1c(NCC2CCOCC2)nc2ccc(-c3ccc(F)cc3)nc2n1CC1CCCCC1
0.9	36.5	33.5					O=c1c(NCC2CCOCC2)nc2ccc(-c3ccncc3)nc2n1CC1CCCCC1
52.5	1660	979					CC(C)OCCn1c(=O)c(NCCN2CCOCC2)nc2ccc(-c3ccc(F)c(F)c3)nc21
33.9	> 2000	1170					CCCOCCn1c(=O)c(NCC2CCOCC2)nc2ccc(-c3ccncc3)nc21
0.3	8.2	36.3					COc1ncc(-c2ccc3nc(NCC4CCOCC4)c(=O)n(CC4CCCCC4)c3n2)cn1
36.5	> 2000	1980					CCCOCCn1c(=O)c(NCCN2CCOCC2)nc2ccc(-c3c(C)noc3C)nc21
